From PubChem
RAD54 branch: RAD54 (human) branch migration inhibition; Q92698; RAD54 Holliday junction branch migration, FAM/BHQ fluorescence; inhibition, % at 10.4 µM; actives 0.14% (n = 360,000); AID 602329;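 active means mean normalized replicate activity at least 40 and at least half of replicates scoring 40 or more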;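 further: inhibitors cause a drop in the FAM fluorescence signal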
CAL PDZ FP-1: human CAL PDZ-peptide interaction inhibition; purified CAL PDZ, TMR-peptide fluorescence polarization, 1 h; inhibition, % at 20 µM; actives 0.02% (n = 330,000); AID 504414;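 active means highest replicate inhibition of at least 40%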
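material = purified tagged CAL PDZ domain construct (CerCALP) | compound dosing = 20 µM, one dose | times = 1 h at RT | measured by = fluorescence polarization from S- and P-plane intensities, G-factor corrected | read-out = inhibition from polarization loss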
CAL PDZ FP-2: blocks peptide binding to the human CAL PDZ domain | purified CAL PDZ, TMR-peptide fluorescence polarization, 1 h | inhibition, % at 24.9 µM | actives 0.92% (n = 300,000) | AID 602252 | Q9HD26;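 active means mean inhibition of at least 30% with at least half of replicates also reaching 30%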
RAD52 inh: blocks human RAD52 DNA annealing. P43351. recombinant RAD52 DNA annealing, FRET fluorescence. inhibition, % at 18.7 µM. actives 0.46% (n = 360,000). AID 651710;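 active means every replicate showing at least 50% inhibition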
PDI turbidity: inhibitors of human protein disulfide isomerase. inhibition, % at 10 µM. AID 588391. actives 0.052% (n = 350,000). PDI insulin aggregation turbidity, A650, 90 min;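 active means mean inhibition across replicates of 30% or more, whatever share of single replicates reach that level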
Target sequence (P07237 whole entry, looked up): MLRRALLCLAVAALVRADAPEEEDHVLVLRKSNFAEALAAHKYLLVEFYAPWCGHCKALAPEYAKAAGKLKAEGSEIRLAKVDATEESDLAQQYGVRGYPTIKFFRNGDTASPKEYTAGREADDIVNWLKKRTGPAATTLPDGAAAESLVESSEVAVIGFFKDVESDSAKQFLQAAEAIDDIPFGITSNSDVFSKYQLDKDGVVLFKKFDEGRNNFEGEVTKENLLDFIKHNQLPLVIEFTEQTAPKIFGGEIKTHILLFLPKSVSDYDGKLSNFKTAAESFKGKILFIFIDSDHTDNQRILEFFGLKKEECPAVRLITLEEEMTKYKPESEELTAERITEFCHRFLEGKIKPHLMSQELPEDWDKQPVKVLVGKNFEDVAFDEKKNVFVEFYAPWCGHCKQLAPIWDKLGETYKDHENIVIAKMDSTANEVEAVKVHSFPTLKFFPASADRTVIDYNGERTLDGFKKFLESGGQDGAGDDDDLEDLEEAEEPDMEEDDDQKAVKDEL
ERp5 inh: ERp5 (human) disulfide isomerase inhibition. AID 651711. actives 0.05% (n = 350,000). inhibition, % at 9.99 µM. Q15084. ERp5 insulin aggregation, absorbance 650 nm, 90 min;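 active means mean replicate inhibition above about 25%, with every replicate also reaching it, limit read from the data, passing the limit was not always enough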
Numbers stand for hits. Rows were chosen to be rich in hits. Some 1% of all compounds tested hit in one or more screens of this group.

CC(OC(=O)c1cc(S(=O)(=O)N2CCOCC2)ccc1Br)C(=O)N1CCOCC1 (centres undefined) was read as RAD54 branch inactive, CAL PDZ FP-1 inactive, CAL PDZ FP-2 43, RAD52 inh inactive, PDI turbidity inactive and ERp5 inh inactive.
O=C1OC(c2ccccc2)(c2ccccc2)c2ccccc21 was read as RAD54 branch inactive, CAL PDZ FP-1 54.8, CAL PDZ FP-2 inactive, RAD52 inh inactive, PDI turbidity inactive and ERp5 inh inactive.
O=C(Nc1ccccc1C(=O)O)c1cccc(N2C(=O)c3ccccc3C2=O)c1 was read as RAD54 branch inactive, CAL PDZ FP-1 inactive, CAL PDZ FP-2 51, RAD52 inh inactive, PDI turbidity inactive and ERp5 inh inactive.
`C[C@H]1CN([C@@H](C)CO)C(=O)c2cccc(NC(=O)c3nc4ccccc4s3)c2O[C@@H]1CN(C)C(=O)Nc1ccccc1` gave RAD54 branch inactive, RAD52 inh inactive and ERp5 inh inactive.
For Cc1ccccc1CNC(=O)c1ccc2ccccc2n1 the results were RAD54 branch inactive, CAL PDZ FP-1 inactive, CAL PDZ FP-2 76.2, RAD52 inh inactive, PDI turbidity inactive and ERp5 inh inactive.
Screening C[C@H]1CN([C@@H](C)CO)S(=O)(=O)c2ccc(C#Cc3ccc(F)cc3)cc2O[C@H]1CN(C)CC1CC1 returned RAD54 branch inactive, RAD52 inh inactive and ERp5 inh inconclusive.
Screening C[C@@H]1CN([C@@H](C)CO)C(=O)c2cc(C3=CCCC3)cnc2O[C@@H]1CN(C)C(=O)Nc1cccc(F)c1 returned RAD54 branch inactive, RAD52 inh inactive and ERp5 inh inactive.
For O=S(=O)(c1ccc(-c2ccccc2)cc1)N1C[C@@H]2N[C@H](C1)[C@@H]2c1ccc(-c2cccnc2)cc1 the results were RAD52 inh 73 and ERp5 inh inactive.
`Cc1cc(C)n(-c2nc(NCCCN(C)C)c3c4c(sc3n2)COC(C)(C)C4)n1` gave RAD54 branch inactive, RAD52 inh inactive, PDI turbidity inactive and ERp5 inh inactive.
CCOC(=O)c1c(N)c(C#N)c2n1CCCCC2 was read as RAD54 branch inactive, CAL PDZ FP-2 37.4 and PDI turbidity inactive.
Screening CCOC(=O)N1CCN(C(=O)c2ccc3c(=O)n(-c4ccc(OC)cc4OC)c(=S)[nH]c3c2)CC1 returned RAD54 branch inactive, CAL PDZ FP-1 inactive, CAL PDZ FP-2 82 and PDI turbidity inactive.
Screening CC(=O)N(C)C[C@H]1[C@@H](c2ccc(-c3ccc(C#N)cc3)cc2)[C@@H](CO)N1C(C)=O returned RAD52 inh inactive and ERp5 inh inactive.
For CN(C)c1ccc2c(c1)[C@H]1C[C@H](CC(=O)NCc3ccncc3)O[C@H](CO)[C@H]1O2 the results were RAD54 branch inactive, RAD52 inh inactive and ERp5 inh inactive.
Screening N#C[C@H]1[C@@H](c2ccc(-c3cccnc3)cc2)[C@@H](CO)N1C(=O)Nc1ccc(F)cc1 returned RAD54 branch inactive, RAD52 inh inactive and ERp5 inh inactive.
Screening COc1ccc2cc(N3CCCC3=O)ccc2c1 returned RAD54 branch inactive, CAL PDZ FP-1 inactive, CAL PDZ FP-2 85, RAD52 inh inactive, PDI turbidity inactive and ERp5 inh inactive.
Screening O=C(Oc1c(CN2CCOCC2)cc(Cl)c2cccnc12)c1ccccc1 returned CAL PDZ FP-1 inactive, CAL PDZ FP-2 47, RAD52 inh inactive, PDI turbidity inactive and ERp5 inh inactive.
Screening CCN1[C@@H]2Cn3c(ccc(-c4ccncc4)c3=O)[C@H]1[C@@H](C(=O)NCc1ccccc1)[C@@H]2CO returned RAD54 branch inactive, RAD52 inh inactive and ERp5 inh inactive.
O=C(O)c1cc(NC(=O)c2cccc(N3C(=O)c4ccccc4C3=O)c2)cc(C(=O)O)c1 was read as RAD54 branch inactive, CAL PDZ FP-1 inactive, CAL PDZ FP-2 inactive, RAD52 inh inactive, PDI turbidity inactive and ERp5 inh inactive.
For CCOc1cc(C(C(=O)NCC2CCCO2)N(C(=O)Cn2nnc3ccccc32)c2ccccc2C(C)=O)ccc1O (centres undefined) the results were CAL PDZ FP-1 inactive, RAD52 inh inactive, PDI turbidity inactive and ERp5 inh inactive.
COc1ccc(-c2ccc3c(c2)[C@@H]2[C@@H](CCN2S(=O)(=O)c2ccccc2F)[C@H](CO)N3C)cc1 was read as RAD54 branch inactive, RAD52 inh inactive and ERp5 inh inactive.
Screening COc1ccc(OC)c(C(=O)COC(=O)c2cccnc2SC)c1 returned RAD54 branch inactive, CAL PDZ FP-1 inactive, CAL PDZ FP-2 35, RAD52 inh inactive, PDI turbidity inactive and ERp5 inh inactive.
Screening Cc1cc(NC(=O)c2ccc(C#N)cc2)n(-c2ccccn2)n1 returned CAL PDZ FP-1 inactive, CAL PDZ FP-2 78, RAD52 inh inactive, PDI turbidity inactive and ERp5 inh inactive.
Cn1cc(C(=O)C(=O)N2CCCc3ccccc32)c2ccccc21 was read as RAD54 branch inactive, CAL PDZ FP-1 inactive, CAL PDZ FP-2 34, RAD52 inh inactive, PDI turbidity inactive and ERp5 inh inactive.
Screening C[C@H](NC(=O)C[C@@H]1CC[C@@H]2[C@H](COC[C@H](O)CN2C(=O)Nc2ccccc2)O1)c1ccccc1 returned RAD54 branch inactive, RAD52 inh inactive and ERp5 inh inactive.
`CCOC(=O)C(NCc1ccco1)(NC(=O)c1ccccc1)C(F)(F)F` (centres undefined) gave RAD54 branch inactive, CAL PDZ FP-1 inactive, CAL PDZ FP-2 43 and PDI turbidity inactive.
Screening COc1cc(OC)cc(C(=O)Nc2ccc(S(=O)(=O)Nc3ccccn3)cc2)c1 returned RAD54 branch inactive, CAL PDZ FP-1 inactive, CAL PDZ FP-2 33, RAD52 inh inactive, PDI turbidity inactive and ERp5 inh inactive.
For CCCN(C)C[C@@H]1Oc2cc(-c3ccc(F)cc3)ccc2S(=O)(=O)N([C@@H](C)CO)C[C@@H]1C the results were RAD54 branch inactive, RAD52 inh inactive and ERp5 inh 32.
Screening CCn1cc(/C=N\NC(=O)c2c[nH]c3ccccc23)c(C)n1 returned CAL PDZ FP-1 inactive, CAL PDZ FP-2 inactive and PDI turbidity inactive.
`CC=Cc1ccc2n(c1=O)C[C@H]1[C@H](CO)[C@@H](C(=O)N3CCCCC3)N(CC3CC3)[C@@H]21` (mixture of isomers) gave RAD54 branch inactive, RAD52 inh inactive and ERp5 inh inactive.
For O=C(N[C@H]1C=C[C@H](CC(=O)N2CCCCC2)O[C@@H]1CO)c1ccccn1 the results were RAD54 branch inactive, RAD52 inh inactive and ERp5 inh inactive.
